Data: article PMC12796350 (Scientific Reports, 2025)
Like-named read-outs stand apart in the source and are kept apart here.

Assays:
[1] = system: A549 (human lung adenocarcinoma) cells; experiment: MTT cytotoxicity assay, A549; assay type: cell-based; settings: for IC50: read-out: IC50 A549; for SI A549 (Selectivity Index): SI = IC50 for normal cell line (HaCaT)/IC50 cancer cell line
How it was run: (§1)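 Cells were seeded in 96-well plates at 1 × 10^4 per well in DMEM with 2% FBS and exposed 72 h to a range of test-compound concentrations. MTT (0.5 mg/mL) was added for 4 h, and formazan was dissolved in 0.04 M HCl/isopropanol. A570 was read relative to untreated control. […] SI = IC50 in HaCaT keratinocytes / IC50 in the cancer line. Mean SD.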

[2] = system: HTB-140 (human melanoma) cells; experiment: MTT cytotoxicity assay, HTB-140; assay type: cell-based; settings: for IC50: 72 h, read-out: IC50 HTB-140; for SI HTB-140 (Selectivity Index): SI = IC50 for normal cell line (HaCaT)/IC50 cancer cell line
How it was run: as §1

[3] = system: HeLa (human cervical cancer) cells; experiment: MTT cytotoxicity assay, HeLa; assay type: cell-based; settings: for IC50: 72 h, read-out: IC50 HeLa; for SI HeLa (Selectivity Index): SI = IC50 for normal cell line (HaCaT)/IC50 cancer cell line
How it was run: as §1

[4] = system: SW620 (human colorectal cancer) cells; experiment: MTT cytotoxicity assay, SW620; assay type: cell-based; settings: for SI SW620 (Selectivity Index): SI = IC50 for normal cell line (HaCaT)/IC50 cancer cell line
How it was run: as §1

[5] = system: HaCaT (immortalized human keratinocytes); experiment: MTT cytotoxicity assay, HaCaT normal cells; assay type: cell-based; settings: 72 h, read-out: IC50 HaCaT (normal cells)
[6] = system: A549 cells; experiment: Apoptosis, Annexin V-FITC/7-AAD flow cytometry, A549; assay type: cell-based, human; settings: for cells in late apoptosis or necrosis: A549, IC50 concentration, 72 h
How it was run: (§2)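 Human HTB-140, A549, HeLa, SW620 or HaCaT cells were grown in DMEM with 2% FBS at 1 × 10^4 cells per well and preincubated 72 h with test compound. Camptothecin, 4 µM for 4 h, served as the positive control. Cells were dual-stained with Annexin V-FITC and 7-AAD, and 10,000 cells were analysed by flow cytometry. Annexin+/7-AAD− cells counted as early apoptotic; Annexin+/7-AAD+ as late apoptotic or necrotic.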

[7] = system: HaCaT cells; experiment: LDH release assay, HaCaT; assay type: cell-based, human; settings: 25 µM, 72 h
[8] = system: HTB-140 cells; experiment: Apoptosis, Annexin V-FITC/7-AAD flow cytometry, HTB-140; assay type: cell-based, human
How it was run: as §2

[9] = system: interleukin-6 (IL-6) release, A549 cells; experiment: IL-6 level by ELISA, A549; assay type: cell-based, human; settings: A549, IC50 dose, 72 h
How it was run: (§3)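 Cells were seeded at 1 × 10^4 per well in DMEM with 2% FBS and exposed to test compound for 72 h. IL-6 in the culture supernatant was measured with a commercial ELISA kit and compared with untreated control. Data are mean ± SD from three independent experiments, each run in triplicate, compared by Student's t-test.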

[10] = system: HTB-140 cells; experiment: LDH release assay, HTB-140; assay type: cell-based, human; settings: 25 µM, 72 h
[11] = system: interleukin-6 (IL-6) release, HeLa cells; experiment: IL-6 level by ELISA, HeLa; assay type: cell-based, human; settings: IC50 dose, 72 h
How it was run: as §3

[12] = system: interleukin-6 (IL-6) release, SW620 cells; experiment: IL-6 level by ELISA, SW620; assay type: cell-based, human; settings: SW620, IC50 dose, 72 h
How it was run: as §3

[13] = system: interleukin-6 (IL-6) release, HTB-140 cells; experiment: IL-6 level by ELISA, HTB-140; assay type: cell-based, human; settings: HTB-140, IC50 dose, 72 h
How it was run: as §3

[14] = system: HaCaT cells; experiment: Apoptosis, Annexin V-FITC/7-AAD flow cytometry, HaCaT; assay type: cell-based, human; settings: 4 µM, 4 h
How it was run: as §2

[15] = system: HeLa cells; experiment: Apoptosis, Annexin V-FITC/7-AAD flow cytometry, HeLa; assay type: cell-based, human; settings: 4 µM, 4 h
How it was run: as §2

[16] = system: SW620 cells; experiment: Apoptosis, Annexin V-FITC/7-AAD flow cytometry, SW620; assay type: cell-based, human; settings: SW620, 4 µM, 4 h
How it was run: as §2

[17] = Homo sapiens, SW-620, 72 h, read-out: IC50 SW620, MTT, 72 h, mean SD
[18] = HTB-140, IC50 concentration, 72 h
[19] = read-out: IC50 SW620, MTT, 72 h, mean SD

| Structure (SMILES) | IC50 ([1]; Homo sapiens, A549, 72 h) [µM] | SI A549 (Selectivity Index) [1] | IC50 ([2]; Homo sapiens) [µM] | SI HTB-140 (Selectivity Index) [2] | IC50 ([3]; Homo sapiens, HeLa) [µM] | SI HeLa (Selectivity Index) [3] | IC50 [4, 17] [µM] | SI SW620 (Selectivity Index) [4] | IC50 ([5]; Homo sapiens, HaCaT) [µM] | other results |
| --- | --- | --- | --- | --- | --- | --- | --- | --- | --- | --- |
| CCc1cc(=O)c2c(O)c3ccoc3c(O)c2o1 [Compound 1, 7-ethyl-4,9-dihydroxy-5 H-furo[3,2-g][1]benzopyran-5-one] | 39.8 ± 7.9 | 1.25 | 30.4 ± 8.7 | 1.64 | 41.5 ± 4.6 | 1.20 | 21.1 ± 4.4 | 2.36 | 49.8 ± 7.9 | – |
| CCc1cc(=O)c2c(O)c3ccoc3c(OC)c2o1 [Compound 2, 7-ethyl-4-hydroxy-9-methoxy-5H-furo[3,2-g][1]benzopyran-5-one] | 36.5 ± 6.5 | 1.27 | 29.4 ± 3.4 | 1.58 | 29.2 ± 3.9 | 1.59 | 17.4 ± 3.5 | 2.67 | 46.5 ± 8.5 | cells in late apoptosis or necrosis [6]: 63.2%; LDH release [7]: 13.5%; cells in early apoptosis [8, 18]: 19.5%; cells in late apoptosis or necrosis [8, 18]: 20.8%; IL-6 release effect vs control [9]: 38%; LDH release [10]: 30.4% |
| CCc1cc(=O)c2c(OCC(O)CN(CC)CC)c3ccoc3c(OC)c2o1 (stereo not shown) [Compound 3, 7-ethyl-9-methoxy-4-[3-(diethylamino)-2-hydroxypropoxy]-5H-furo[3,2-g][1] benzopyran-5-one] | 33.6 ± 4.1 | 1.29 | 30.1 ± 4.7 | 1.44 | 34.2 ± 4.9 | 1.27 | 12.7 ± 5.1 | 3.41 | 43.3 ± 9.1 | inhibition of IL-6 release vs control [11]: 48% |
| CCc1cc(=O)c2c(OCC(O)CNC(C)C)c3ccoc3c(OC)c2o1 (stereo not shown) [Compound 4, 7-ethyl-9-methoxy-4-{2-hydroxy-3-[(propan-2-yl)amino]propoxy}-5H-furo[3,2-g][1]benzopyran-5-one] | 32.3 ± 7.9 | 1.31 | 18.2 ± 3.6 | 2.32 | 27.4 ± 6.5 | 1.54 | 11.4 to 11.5 | 3.68 | 42.3 ± 7.9 | cells in late apoptosis or necrosis [6]: 55.6%; reduction of IL-6 secretion vs control [12]: around 50%; reduction of IL-6 release vs control [13]: strongest effect; IC50 [4, 19]: 11.5 ± 6.6 µM |
| CCc1cc(=O)c2c(OCC(O)CN3CCC(C)CC3)c3ccoc3c(OC)c2o1 (stereo not shown) [Compound 5, 7-ethyl-9-methoxy-4-[2-hydroxy-3-(4-methylpiperidin-1-yl)propoxy]-5H-furo[3,2-g][1]benzopyran-5-one] | 43.8 ± 8.3 | 1.00 | 29.4 ± 4.9 | 1.49 | 32.6 ± 3.7 | 1.34 | 26.3 ± 3.3 | 1.67 | 43.8 ± 8.3 | – |
| CCc1cc(=O)c2c(OCC(O)CN3CCCCC3)c3ccoc3c(OC)c2o1 (stereo not shown) [Compound 7, 7-ethyl-9-methoxy-4-[2-hydroxy-3-(piperidin-1-yl)propoxy]-5H-furo[3,2-g][1] benzopyran-5-one] | 35.2 ± 6.3 | 1.47 | 32.5 ± 4.1 | 1.60 | 32.3 ± 3.8 | 1.61 | 28.6 ± 5.5 | 1.81 | 51.9 ± 6.3 | – |
| CCc1cc(=O)c2c(OCC(O)CNC(C)(C)C)c3ccoc3c(OC)c2o1 (stereo not shown) [Compound 8, 7-ethyl-9-methoxy-4-[3-(tert-butylamino)-2-hydroxypropoxy]-5H-furo[3,2-g][1] benzopyran-5-one] | 38.4 ± 7.3 | 1.20 | 31.3 ± 2.6 | 1.47 | 33.4 ± 4.6 | 1.38 | 26.3 ± 4.3 | 1.75 | 46.1 ± 7.3 | – |
| CCc1cc(=O)c2c(OCC(O)CN3CCOCC3)c3ccoc3c(OC)c2o1 (stereo not shown) [Compound 9, 7-ethyl-9-methoxy-4-[2-hydroxy-3-(morpholin-4-yl)propoxy]-5H-furo[3,2-g][1] benzopyran-5-one] | 37.6 ± 7.3 | 1.43 | 23.4 ± 2.6 | 2.29 | 29.5 ± 4.6 | 1.82 | 21.9 ± 4.3 | 2.45 | 53.6 ± 7.3 | – |
| N.N.[Cl][Pt][Cl] [Ref 1, cisplatin, reference compound] | – | – | – | – | – | – | – | – | – | IC50 ([1]; MTT, 72 h, mean SD): 2.7 ± 1.1 µM; IC50 ([2]; MTT, mean SD): 1.4 ± 0.69 µM; IC50 ([3]; MTT, mean SD): 1.8 ± 0.74 µM; IC50 [4, 19]: 1.9 ± 0.9 µM; IC50 ([5]; MTT, mean SD): 2.8 ± 1.1 µM |
| COc1cccc2c1C(=O)c1c(O)c3c(c(O)c1C2=O)C[C@@](O)(C(=O)CO)C[C@@H]3O[C@H]1C[C@H](N)[C@H](O)[C@H](C)O1 [Ref 2, doxorubicin, reference compound] | 0.9 ± 0.19 | – | 0.5 ± 0.21 | – | 0.6 ± 0.14 | – | 0.7 ± 0.16 | – | – | – |
| CC[C@@]1(O)C(=O)OCc2c1cc1n(c2=O)Cc2cc3ccccc3nc2-1 [camptothecin] | – | – | – | – | – | – | – | – | – | apoptosis induction (positive control) ([6]; A549, 4 µM, 4 h): induced apoptosis; apoptosis induction (positive control) [14]: induced apoptosis; apoptosis induction (positive control) [15]: induced apoptosis; apoptosis induction (positive control) ([8]; HTB-140, 4 µM, 4 h): induced apoptosis; apoptosis induction (positive control) [16]: induced apoptosis |
